Data on two compounds can be found in PubChem BioAssay AID463171 (The Scripps Research Institute Molecular Screening Center, 2010).

Active and inactive are the calls of the source.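 Rule for the calls: active = p27 reporter light at least 10 times the solvent-only level, showing blocked p27 breakdown; inactive = ratio under 10.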

The experiment addresses Cyclin-dependent kinase inhibitor 1B (Homo sapiens) (UniProt P46527). Kind of experiment: inhibitors of p27 turnover in HeLa cells, late-stage follow-up, counter-screen for Wee1 degradation inhibitor project, cell-based, luminescence, p27-luciferase fusion, powder samples (AID 463171). Particulars: HeLa p27-luciferase fusion stability, at 0.1 µM, active compounds read high. In a few lines:
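Material – human HeLa cells transiently expressing a p27-luciferase fusion reporter · Dosing – single nominal 100 nM (0.1 µM) compound dose · Incubation – compound exposure 20 h at 37 °C, cells 48 h post-transfection · Technique – Brite-lite luminescence · Evaluation – average fold change versus DMSO vehicle · Control set – DMSO vehicle-treated cells as reference · Repeats – quadruplicate wells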
Background: A counterscreen serves to expose hits that act by an unwanted route or on another target.

Chain of Cyclin-dependent kinase inhibitor 1B (Homo sapiens) (P46527 whole entry, looked up, the tested form may be a part): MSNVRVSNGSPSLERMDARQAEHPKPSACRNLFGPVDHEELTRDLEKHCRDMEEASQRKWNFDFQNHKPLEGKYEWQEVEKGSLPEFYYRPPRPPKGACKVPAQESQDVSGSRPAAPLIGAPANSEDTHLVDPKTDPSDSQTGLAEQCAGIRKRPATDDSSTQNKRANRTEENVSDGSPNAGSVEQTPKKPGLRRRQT

Turning to `O=[N+]([O-])c1cccc2[nH]c(CNc3nc(N4CCOCC4)nc4c3ncn4-c3ccsc3)nc12`, the fold change is 4.61 (inactive). For `c1ccc2[nH]c(CNc3nc(N4CCOCC4)nc4c3ncn4-c3ccsc3)nc2c1`, the fold change was 3.13 (inactive).
